According to ChEMBL document CHEMBL1137341, “Small-molecule inhibitors of histone acetyltransferase activity: identification and biological properties” (2006):
Active and inactive are the calls of the source. The calls are words filed in the database; no cut-off is given here.

Tests used:
[1] = target: Histone acetyltransferase GCN5 (Saccharomyces cerevisiae S288c) (UniProt Q03330); assay: Inhibition of Saccharomyces cerevisiae GCN5 at 0.6 mM
Method in brief: (§1)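 Yeast strains (wild-type MK839, F221A and E173H GCN5 catalytic mutants, spt20∆) grown at 28 °C with 0.6 mM compound; ten-fold serial dilutions of liquid culture spotted on solid medium. Growth estimated by optical density as arbitrary units.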

[2] = tested on: Saccharomyces cerevisiae; assay: Inhibition of Saccharomyces cerevisiae growth at 0.6 mM; type: functional, organism-based; method in brief: as §1
[3] = target: Histone acetyltransferase GCN5 (Saccharomyces cerevisiae S288c) (UniProt Q03330); assay: Inhibition of GCN5-dependent HIS3-LacZ reporter gene transcription measured as level of beta-galactosidase activity in Saccharomyces cerevisiae; type: functional
Method in brief: (§2)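 Yeast reporter strains: HIS3-LacZ (yPO14) grown 16 h in SD at 28 °C and then 4 h with 25 mM 3-aminotriazole; GAL10-CYC1-LacZ (yPO1569) grown 16 h in SD, washed, then 4 h in galactose SG medium. Compounds at 0.6 mM. β-Gal activity read in glass-bead extracts normalized to Bradford protein; 1 unit = 1 µmol o-nitrophenol/min.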

[4] = target: Histone acetyltransferase GCN5 (Saccharomyces cerevisiae S288c) (UniProt Q03330); assay: Inhibition of GCN5-dependent HIS3-LacZ reporter gene transcription measured as level of beta-galactosidase activity in Saccharomyces cerevisiae in presence of 3-aminotriazole; type: functional
[5] = tested on: Saccharomyces cerevisiae; assay: Inhibition of Saccharomyces cerevisiae H3 histone acetylation at 1.5 mM; type: functional, organism-based
Method in brief: (§3)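 Wild-type S. cerevisiae grown 16 h in YPD at 28 °C with 0.6, 1 or 1.5 mM compound; gcn5∆ strain run in parallel. Alkaline protein extraction, 15% SDS-PAGE, Western blot with anti-acetyl-H3 and anti-H3 antibodies, ECL detection.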

[6] = tested on: U-937; assay: Effect on granulocytic differentiation in human U937 cells measured as CD11c expression level at 1 mM after 30 hrs; type: functional
Method in brief: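 U937 cells (RPMI, 10% FBS, 200 000 cells/mL) exposed 30 h to 1 mM. Stained with PE-conjugated CD11c, 30 min at 4 °C in the dark; PE mouse IgG1 as staining control; propidium iodide 0.25 µg/mL added and PI-positive cells excluded. Reported as percent CD11c-positive cells by FACS.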

[7] = tested on: U-937; assay: Inhibition of HAT in human U937 cells at 500 uM; type: functional; design: scale not given: the % may be the effect or the level left
Method in brief: (§4)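 Indirect ELISA for acetylated histone H3 using 10 µg U937 nuclear extract per well as HAT source; 90 min incubation with compound (25, 50 or 500 µM) or DMSO control. Acetylated H3 peptide standard curve; expressed as % inhibition relative to untreated extract (100%).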

[8] = tested on: U-937; assay: Inhibition of alpha-tubulin acetylation in human U937 cells at 2.5 mM; type: functional, cell-based
Method in brief: (§5)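 U937 cells pretreated 2 h with 5 µM SAHA, washed, then incubated 4 h with vehicle or compound at 2.5 mM. Western blot for acetylated histone H3 and acetylated α-tubulin (50 µg protein on 10% gels, normalized to total ERKs).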

[9] = tested on: Saccharomyces cerevisiae; assay: Inhibition of GCN5-independent GAL10-CYC1-LacZ reporter gene transcription measured as level of beta-galactosidase activity in Saccharomyces cerevisiae under galactose induction
[10] = tested on: U-937; assay: Inhibition of HAT in human U937 cells at 50 uM; type: functional; design: scale not given: the % may be the effect or the level left; method in brief: as §4
[11] = tested on: U-937; assay: Inhibition of HAT in human U937 cells at 25 uM; type: functional; design: scale not given: the % may be the effect or the level left; method in brief: as §4
[12] = tested on: U-937; assay: Inhibition of H3 histone acetylation in human U937 cells at 100 uM; type: functional, cell-based
Method in brief: (§6)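 SAHA 5 µM pretreatment of U937 cells for 2 h, then wash and 4 h with vehicle or 100 µM compound. Acetyl-H3 and acetyl-α-tubulin detected by Western blot (50 µg total protein for tubulin, total ERKs as loading control).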

[13] = tested on: U-937; assay: Inhibition of alpha-tubulin acetylation in human U937 cells at 100 uM; type: functional, cell-based; method in brief: as §6
[14] = tested on: Saccharomyces cerevisiae; assay: Inhibition of growth of Saccharomyces cerevisiae F221A mutant at 0.6 mM; type: functional, organism-based; method in brief: as §1
[15] = tested on: Saccharomyces cerevisiae; assay: Inhibition of growth of Saccharomyces cerevisiae E173H mutant at 0.6 mM; type: functional, organism-based; method in brief: as §1
[16] = tested on: Saccharomyces cerevisiae; assay: Inhibition of growth of wild type Saccharomyces cerevisiae MK839 mutant at 0.6 mM; type: functional, organism-based; method in brief: as §1
[17] = tested on: Saccharomyces cerevisiae; assay: Inhibition of growth of Saccharomyces cerevisiae spt20delta mutant at 0.6 mM; type: functional, organism-based; method in brief: as §1
[18] = tested on: Saccharomyces cerevisiae; assay: Inhibition of GCN5-independent GAL10-CYC1-LacZ reporter gene transcription measured as level of beta-galactosidase activity in Saccharomyces cerevisiae; type: functional, organism-based; method in brief: as §2
[19] = tested on: Saccharomyces cerevisiae; assay: Inhibition of Saccharomyces cerevisiae H3 histone acetylation at 0.6 mM; type: functional, organism-based; method in brief: as §3
[20] = tested on: Saccharomyces cerevisiae; assay: Inhibition of Saccharomyces cerevisiae H3 histone acetylation at 1 mM; type: functional, organism-based; method in brief: as §3
[21] = tested on: U-937; assay: Cell cycle arrest at G1 phase in human U937 cells at 1 mM after 24 hrs; type: functional, cell-based
Method in brief: (§7)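 U937 cells in RPMI with 10% FBS and antibiotics, held at 200 000 cells/mL, treated 24 h at 1 mM (DMSO stock). Cell cycle: 2.5 × 10^5 cells in hypotonic buffer with propidium iodide and RNase A, 30 min dark, flow cytometry; three experiments. Apoptosis: Annexin V/propidium iodide double staining by FACS.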

[22] = tested on: U-937; assay: Induction of apoptosis in human U937 cells at 1 mM after 24 hrs; type: functional; method in brief: as §7
[23] = tested on: U-937; assay: Inhibition of H3 histone acetylation in human U937 cells at 2.5 mM; type: functional, cell-based; method in brief: as §5

Sequence of Histone acetyltransferase GCN5 (Saccharomyces cerevisiae S288c) (Q03330 whole entry): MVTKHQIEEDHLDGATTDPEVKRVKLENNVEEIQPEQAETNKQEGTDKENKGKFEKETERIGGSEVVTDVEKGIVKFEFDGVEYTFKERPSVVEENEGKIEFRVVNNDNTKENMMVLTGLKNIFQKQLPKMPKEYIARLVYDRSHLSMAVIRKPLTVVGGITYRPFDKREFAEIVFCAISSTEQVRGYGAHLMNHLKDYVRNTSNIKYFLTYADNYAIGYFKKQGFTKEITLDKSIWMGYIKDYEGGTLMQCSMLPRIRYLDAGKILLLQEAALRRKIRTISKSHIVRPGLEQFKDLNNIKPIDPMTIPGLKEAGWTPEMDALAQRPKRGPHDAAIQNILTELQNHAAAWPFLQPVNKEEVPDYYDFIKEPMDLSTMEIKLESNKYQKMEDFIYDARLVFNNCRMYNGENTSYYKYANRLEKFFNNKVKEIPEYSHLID

Structure (SMILES): Cc1ccc2ccccc2n1
- Activity [1]: inactive

Structure (SMILES): CCOC(=O)c1c(C)nc2ccccc2c1O
- Activity [1]: inactive

Structure (SMILES): CCOC(=O)c1cnc2ccccc2c1
- Activity [2]: Active
- Activity [1]: Active
- Activity [3]: Active
- Activity [4]: Active
- Activity [5]: Active
- Activity [6]: 14%
- Activity [7]: 25%
- Activity [8]: Active
- Activity [9]: Active

Structure (SMILES): CCOC(=O)c1ccc2ccccc2c1
- Activity [1]: inactive

Structure (SMILES): C=C1C(=O)O[C@H](CCC)[C@H]1C(=O)O
- Activity [10]: 44%

Structure (SMILES): O=C(O)c1cnc2ccccc2c1
- Activity [1]: inactive

Structure (SMILES): NC(=O)c1cnc2ccccc2c1
- Activity [1]: inactive

Structure (SMILES): CCCCCc1nc2ccccc2c(O)c1C(=O)O
- Activity [10]: 30%
- Activity [11]: 24%
- Activity [12]: Active
- Activity [13]: Active

Structure (SMILES): CCOC(=O)c1cccnc1C
- Activity [1]: inactive
- Activity [14]: inactive
- Activity [15]: inactive
- Activity [16]: inactive
- Activity [17]: inactive
- Activity [3]: inactive
- Activity [4]: inactive
- Activity [18]: inactive
- Activity [9]: inactive

Structure (SMILES): CCOC(=O)c1cc2ccccc2nc1C
- Activity [2]: Active
- Activity [3]: Active
- Activity [4]: Active
- Activity [18]: inactive
- Activity [19]: Active
- Activity [20]: Active
- Activity [21]: Active
- Activity [22]: 27%
- Activity [6]: 8.8%
- Activity [7]: 32%
- Activity [23]: Active
- Activity [8]: Active
- Activity [9]: inactive

Structure (SMILES): COc1cc(/C=C/C(=O)CC(=O)/C=C/c2ccc(O)c(OC)c2)ccc1O [CURCUMIN]
- Activity [10]: 17.5%

Structure (SMILES): C=CC/C=C\C/C=C\CCCCCCCc1cccc(O)c1C(=O)O [ANACARDIC ACID]
- Activity [10]: 15%
